Most compounds without a hit are left out; they make up all but 6.1% or so of the library.
WT yeast gro inh = growth inhibition of WT yeast, mitochondrial fusion screen; inhibition, % at 10 µM; actives 2.1% (n = 190,000); AID 1362; mitochondrial fusion phenotypic screen, WT strain; in the data active = inhibition above about 58%; tested in S. cerevisiae
Measles CPE = protection of cells from measles virus | AID 841 | actives 1.5% (n = 140,000) | protection (pct of control), % at 4 µM | Measles virus-infected cells, CPE protection, absorbance; in the data active = protection mostly above about 24%, no sharp cut-off; inactive = mostly below about 26%
Yeast lifespan up = yeast lifespan extension. S. cerevisiae growth with nicotinamide, OD615; deaD strain in restrictive glucose medium. inhibition of the nicotinamide effect, % at 10 µM. actives 0.68% (n = 130,000);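 active = inhibition above a set limit, placed 3 SD over the median of all compounds, cut at about 26% in these data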
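assay system = DeaD-strain S. cerevisiae | measured by = absorbance at 615 nm | probe or stimulus = nicotinamide 1.5 mM | buffer or medium = CSMM-D glucose medium, restrictive | times = 48 h at 30 °C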
RAM inhibit = inhibitors of the yeast RAM network; actives 1.8% (n = 190,000); inhibition, % at 50 µM; S. cerevisiae dse1pr::URA3 reporter, 5-FOA growth OD615, 2 d; analog-sensitive cbk1-as2 kinase mutant strain;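 active = inhibition above a set limit, 3 SD over mean compound inhibition, cut at about 8.4% in these data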;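 note: inhibition rescues growth on 5-FOA so higher OD means more RAM inhibition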
DAT uptake mod = modulates human dopamine transporter uptake under cocaine; Q01959; LLC-PK1 hDAT cells, [14C]-dopamine uptake with cocaine IC80; actives deviate in either direction; B-score at 10 µM; actives 1.3% (n = 110,000);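 active = Z score or B-score, a plate-position-corrected score, falls beyond the plate's 99.7% confidence bounds, in either direction; inactive = both scores lie inside the 99.7% bounds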
Target sequence (Q01959 whole entry, looked up): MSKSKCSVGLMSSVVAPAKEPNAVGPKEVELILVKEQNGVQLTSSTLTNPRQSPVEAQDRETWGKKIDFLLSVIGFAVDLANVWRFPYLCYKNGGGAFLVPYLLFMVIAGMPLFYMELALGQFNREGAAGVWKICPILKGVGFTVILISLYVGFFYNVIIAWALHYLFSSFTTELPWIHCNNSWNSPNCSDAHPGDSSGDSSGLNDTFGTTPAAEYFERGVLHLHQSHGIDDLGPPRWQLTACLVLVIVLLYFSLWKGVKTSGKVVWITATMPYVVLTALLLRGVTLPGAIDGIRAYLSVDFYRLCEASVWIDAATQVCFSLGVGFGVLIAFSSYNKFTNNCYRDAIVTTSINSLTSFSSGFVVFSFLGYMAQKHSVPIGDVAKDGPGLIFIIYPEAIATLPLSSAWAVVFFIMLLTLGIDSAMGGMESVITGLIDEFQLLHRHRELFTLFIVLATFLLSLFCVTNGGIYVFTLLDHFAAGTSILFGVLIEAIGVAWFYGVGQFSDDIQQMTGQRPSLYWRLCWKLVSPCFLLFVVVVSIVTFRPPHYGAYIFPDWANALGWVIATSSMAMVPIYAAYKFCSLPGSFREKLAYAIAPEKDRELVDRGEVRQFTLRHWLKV
Yeast growth inh = chemicals that inhibit yeast BB579 growth in restrictive medium (lifespan-shortening candidates). actives 0.51% (n = 140,000). S. cerevisiae BB579 growth, OD615, 48 h. AID 804. inhibition, % at 10 µM;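 active = inhibition above a set limit, 3 SD over the mean compound inhibition, cut at about 44% in these data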
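Assay system – yeast BB579 (DeaD) · Dosing – single compound dose of 10 µM, 0.25% DMSO final · Detection – OD615 turbidity measurement · Buffer or medium – CSMM-D restrictive synthetic medium containing dextrose (glucose) · Benchmarks – positive control amphotericin B 10 µg/mL · Incubation – 48 h exposure, 30 °C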
RAM 5-FOA = RAM network inhibition, efflux-deficient strain. shares compounds with RAM inhibit. max inhibition, %. 1,200 tested, under 10 active. S. cerevisiae efflux-deficient reporter strain, 5-FOA growth OD615, 2 days. AID 1305; call rule not given here
Of the large screens only hits and unclear results are named; the others gave an inactive call (follow-up assays come after a bar, where shown).

CC1=C(C(=O)OCc2ccccc2)C(c2ccc([N+](=O)[O-])cc2)NC(=O)N1CCCCCC(=O)O (stereo not given)	RAM inhibit 14 | RAM 5-FOA inactive
Cc1[nH]n(-c2ccccc2)c(=O)c1C(C[N+](=O)[O-])c1ccc(Cl)cc1 (stereo not given)	none (no result: DAT uptake mod)
Cc1cc(C)c(S(=O)(=O)Nc2ccc(O)cc2)c(C)c1	none
O=C(N[C@@H](c1ccccc1)[C@@H]1C[C@H]1C(=O)O)OCc1ccccc1	none
CCOP(=O)(OCC)C(O)c1cc(OC)c(OC)c(OC)c1 (stereo not given)	none (no result: DAT uptake mod)
O=Nc1c(O)n(Cc2ccc(Cl)cc2)c2ccccc12	none
CSCCC(NC(=O)c1ccc(Cl)cc1)C(=O)OCC(=O)c1ccc[nH]1 (stereo not given)	none (no result: DAT uptake mod)
O=C(Nc1ccccc1)C1=C[C@@H](C2CCCCC2)C[C@@H](OCc2ccc(CO)cc2)O1	RAM inhibit 12 (no result: Measles CPE, Yeast lifespan up, Yeast growth inh) | RAM 5-FOA inactive
O=c1ccccn1CCOc1ccccc1Cl	none (no result: DAT uptake mod)
CC1=C(C(=O)OCc2ccccc2)C(c2ccc(C(C)(C)C)cc2)NC(=O)N1CCCCCC(=O)O (stereo not given)	RAM inhibit 18 | RAM 5-FOA inactive
CCOC(=O)C1=C(O)/C(=C/c2ccc(OCC(=O)O)c(OC)c2)SC1=Nc1ccc(OC)cc1	RAM inhibit 14 (no result: DAT uptake mod) | RAM 5-FOA inactive
O=C(Oc1ccc2c3c(c(=O)oc2c1)CCC3)c1ccco1	none
CSc1nc(-c2ccccc2)nn1S(=O)(=O)c1ccccc1	none (no result: Yeast lifespan up)
CCn1c(=NC(=O)c2cccc(N3C(=O)CCC3=O)c2)sc2c(OC)ccc(OC)c21	RAM inhibit 11 (no result: Measles CPE, Yeast lifespan up, Yeast growth inh) | RAM 5-FOA inactive
CCOC(=O)c1[nH]c2ccc(OC)cc2c1NC(=O)CCN1CCCC(C)C1 (stereo not given)	none
COc1cccc(C(=O)CN2C(=O)C(C)(C)Oc3ccc(C(=O)N4CCCCCC4)cc32)c1	none
Cc1ccc(NC(=O)CCSc2nnnn2-c2ccc3c(c2)OCO3)cc1C	RAM inhibit 12 | RAM 5-FOA inactive
CCCCNC(=S)N(C)/N=C/c1ccc(OCc2ccc(C(=O)OC)cc2)c(OC)c1	RAM inhibit 14 (no result: DAT uptake mod) | RAM 5-FOA inactive
Cc1nc(C)c(NC(=O)N2CCc3ccccc32)cc1NC(=O)N1CCc2ccccc21	RAM inhibit 12 | RAM 5-FOA inactive
CCN(CC)S(=O)(=O)c1ccc(NC(=O)COC(=O)c2ccc(Br)o2)cc1	RAM inhibit 47 | RAM 5-FOA inactive
COC(=O)c1cccc(NC(=S)Nc2cccc(Cl)c2C)c1	none (no result: Measles CPE, DAT uptake mod)
COc1ccc(C(=O)Nc2ccc(C(=O)OCC(=O)c3ccccc3)cc2)cc1	none
O=[N+]([O-])c1ccc(COc2cccc(CNc3ccc(Br)cc3)c2)cc1	RAM inhibit 14 (no result: DAT uptake mod) | RAM 5-FOA inactive
COc1cccc(N/C(SCc2ccccc2F)=C(/C#N)C(=O)NCc2cccs2)c1	RAM inhibit 16 (no result: DAT uptake mod) | RAM 5-FOA inactive
NC(=O)Cn1cnc2nc3n(c2c1=O)CCC3	none (no result: Measles CPE, Yeast lifespan up, DAT uptake mod, Yeast growth inh)
Brc1ccc(-c2csc(N3CCc4ccccc4C3)n2)cc1	RAM inhibit 15 | RAM 5-FOA inactive
CCOC(=O)c1c(-c2ccc(C)s2)csc1NC(=O)c1cccs1	none
Cc1cccc(OCC(=O)O/N=C(\N)Cc2ccc([N+](=O)[O-])cc2)c1	RAM inhibit 18 (no result: Measles CPE, Yeast lifespan up, DAT uptake mod, Yeast growth inh) | RAM 5-FOA inactive
CCN(C(=O)CSc1nc2ccccc2n1CCc1ccccc1)C1CCS(=O)(=O)C1 (stereo not given)	none
Cc1ccc(CSCCNC(=O)c2ccc(N(C)S(=O)(=O)c3ccccc3)cc2)cc1	RAM inhibit 18 | RAM 5-FOA inactive
COc1cccc(NC(=O)NCc2ccccc2F)c1	none (no result: Measles CPE, Yeast lifespan up, DAT uptake mod, Yeast growth inh)
NC(=O)c1cccnc1Nc1cccc(F)c1	none (no result: DAT uptake mod)
CCn1c(SCc2nc3ccccc3c(=O)[nH]2)nc2ccccc21	RAM inhibit 12 (no result: Measles CPE, Yeast lifespan up, DAT uptake mod, Yeast growth inh) | RAM 5-FOA inactive
CCOC(=O)c1cnc(SC)nc1Nc1cccc(F)c1	RAM inhibit 16 | RAM 5-FOA inactive
COC(=O)CSc1nc(N2CCCCC2)c2c(c1C#N)CCCC2	RAM inhibit 14 | RAM 5-FOA inactive
Cc1[nH]n(-c2ncc(-c3ccccc3)s2)c(=O)c1C(c1ccc(Cl)cc1)C(C#N)C#N (stereo not given)	Yeast lifespan up 35, RAM inhibit 12 (no result: DAT uptake mod) | RAM 5-FOA inactive
CCc1sc(C(=O)Nc2cc(Cl)ccc2N2CCCCC2)cc1C	RAM inhibit 14 | RAM 5-FOA inactive
CCOC(=O)c1cnn(-c2ccccc2)c1-n1cccc1C(=O)C(=O)Nc1ccccc1C(F)(F)F	RAM inhibit 14 | RAM 5-FOA inactive

Assay outcomes from PubChem.
